Experimental data reported in ChEMBL document CHEMBL2396608, “Thiazolylaminomannosides as potent antiadhesives of type 1 piliated Escherichia coli isolated from Crohn's disease patients” (J Med Chem, 2013).
The source made the active and inactive calls. The rule behind the calls is not given here.

Assays:
Escherichia coli [1] = assay: Antiadhesive activity against type-1 piliated adherent-invasive Escherichia coli LF82 assessed as inhibition of guinea pig erythrocyte hemagglutination relative to heptylmannoside; assay type: functional
In short: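 LF82 grown statically overnight in LB at 37 °C and washed three times in ice-cold PBS. Twofold compound dilutions, starting at 1 mM, made in 20 mM HEPES pH 7.4, 150 mM NaCl. Added 25 μL bacteria, then 50 μL guinea pig erythrocytes at 5%. Overnight on ice before read-out.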

[2] = biological target: Type 1 fimbrin D-mannose specific adhesin (Escherichia coli K-12) (UniProt P08191); assay: Binding affinity to Escherichia coli FimH assessed as decrease in RNaseB binding after 1 hr by competitive ELISA
Chain of Type 1 fimbrin D-mannose specific adhesin (Escherichia coli K-12) (P08191 whole entry): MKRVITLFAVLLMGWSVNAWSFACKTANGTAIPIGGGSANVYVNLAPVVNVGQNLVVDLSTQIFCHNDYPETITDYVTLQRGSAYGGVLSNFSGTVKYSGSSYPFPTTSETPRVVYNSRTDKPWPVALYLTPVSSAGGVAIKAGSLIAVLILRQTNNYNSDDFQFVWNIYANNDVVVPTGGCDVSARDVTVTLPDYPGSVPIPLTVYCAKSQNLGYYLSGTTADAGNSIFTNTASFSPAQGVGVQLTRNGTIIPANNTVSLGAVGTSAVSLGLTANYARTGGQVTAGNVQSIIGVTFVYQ
In short: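 Wells coated with RNaseB in bicarbonate buffer pH 9.6, overnight at 4 °C. Blocked with 3% BSA in PBST, 2 h at 37 °C. Inhibitors in PBST plus FimH at 0.07 μM, 1 h at room temperature. Detection used rabbit anti-FimH (1:2500, 1 h), then HRP anti-rabbit (1:5000, 1 h), then TMB for 2–5 min in the dark, stopped with 1N H₂SO₄. Absorbance read at 450 nm.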

Escherichia coli [3] = assay: Antiadhesive activity against type-1 piliated adherent-invasive Escherichia coli LF82 assessed as inhibition of bacterial adhesion to colonic tissue isolated from FVB/N transgenic mouse expressing human CEACAM6 after 1 hr; assay type: functional, organism-based
In short: (§1)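 Colons from 10–12-week-old FVB/N CEABAC10 mice (human CEACAM6 transgenic; anesthetized, killed by cervical dislocation) split into four loops. Each loop was injected with 100 μL holding 2 × 10⁵ LF82 with or without inhibitor at 0.01, 0.1, 1 or 10 μmol, then held 1 h at 37 °C, 5% CO₂. Loops were opened, washed four times in PBS, homogenized and plated on LB agar with ampicillin 100 μg/mL and erythromycin 20 μg/mL. CFU normalized to untreated (100%); n = 5–8 mice, means SEM.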

Escherichia coli [4] = assay: Ratio of compound activity to D-mannose activity for prevention of Escherichia coli LF82 adhesion to colonic tissue isolated from FVB/N transgenic mouse expressing human CEACAM6; assay type: functional
Escherichia coli [5] = assay: Antiadhesive activity against type-1 piliated adherent-invasive Escherichia coli LF82 assessed as decrease in residual bacterial adhesion to colonic tissue isolated from FVB/N transgenic mouse expressing human CEACAM6 at 0.1 umol after 1 hr relative to control; assay type: functional; in short: as §1
Escherichia coli [6] = assay: Antiadhesive activity against type-1 piliated adherent-invasive Escherichia coli LF82 assessed as inhibition of bacterial adhesion to human T84 cells overexpressing CEACAM6 at 0.1 to 100 uM incubated for 1 hr prior to infection measured after 3 hrs relative to heptylmannoside; assay type: functional
Escherichia coli [7] = assay: Antiadhesive activity against type-1 piliated adherent-invasive Escherichia coli LF82 assessed as residual bacterial adhesion to human T84 cells overexpressing CEACAM6 at 0.1 uM incubated for 1 hr prior to infection measured after 3 hrs relative to control; assay type: functional
In short: (§2)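 T84 cells seeded at 1.5 × 10⁵ cells/well and grown 48 h at 37 °C under 5% CO₂. Washed monolayers pretreated 1 h with inhibitor at final 0.1, 1, 10 or 100 μM (α-D-mannose 100–50000 μM), then infected 3 h with LB-grown LF82 at MOI 10 with inhibitor present. Cells lysed in 1% Triton X-100; CFU counted on LB agar. Residual adhesion given as % of untreated (means SEM).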

Escherichia coli [8] = assay: Antiadhesive activity against type-1 piliated adherent-invasive Escherichia coli LF82 assessed as inhibition of bacterial adhesion to human T84 cells overexpressing CEACAM6 incubated for 1 hr prior to infection measured after 3 hrs; assay type: functional, organism-based; in short: as §2
Escherichia coli [9] = assay: Antiadhesive activity against type-1 piliated adherent-invasive Escherichia coli LF82 assessed as residual bacterial adhesion to human T84 cells overexpressing CEACAM6 at 1 uM incubated for 1 hr prior to infection measured after 3 hrs relative to control; assay type: functional; in short: as §2
Escherichia coli [10] = assay: Antiadhesive activity against type-1 piliated adherent-invasive Escherichia coli LF82 assessed as decrease in residual bacterial adhesion to colonic tissue isolated from FVB/N transgenic mouse expressing human CEACAM6 at 10 umol after 1 hr relative to control; assay type: functional; in short: as §1
Escherichia coli [11] = assay: Antiadhesive activity against type-1 piliated adherent-invasive Escherichia coli LF82 assessed as residual bacterial adhesion to human T84 cells overexpressing CEACAM6 at 1000 uM incubated for 1 hr prior to infection measured after 3 hrs relative to control; assay type: functional; in short: as §2
Escherichia coli [12] = assay: Antiadhesive activity against type-1 piliated adherent-invasive Escherichia coli LF82 assessed as residual bacterial adhesion to human T84 cells overexpressing CEACAM6 at 10 uM incubated for 1 hr prior to infection measured after 3 hrs relative to control; assay type: functional; in short: as §2
[13] = biological target: Type 1 fimbrin D-mannose specific adhesin (Escherichia coli K-12, UniProt P08191); assay: Binding affinity to Escherichia coli FimH assessed as dissociation constant by ITC analysis
Chain of Type 1 fimbrin D-mannose specific adhesin (P08191 whole entry): as above

N#Cc1ccc(C(=O)c2cnc(N[C@H]3O[C@H](CO)[C@@H](O)[C@H](O)[C@@H]3O)s2)cc1
fold change (FC) (Escherichia coli [1]): 0.7
Activity [2]: Dose-dependent effect

O=C(c1cnc(N[C@H]2O[C@H](CO)[C@@H](O)[C@H](O)[C@@H]2O)s1)C12CC3CC(CC(C3)C1)C2
fold change (FC) (Escherichia coli [1]): 0.3
Activity [2]: Dose-dependent effect

O=C(c1ccccc1)c1cnc(N[C@H]2O[C@H](CO)[C@@H](O)[C@H](O)[C@@H]2O)s1
fold change (FC) (Escherichia coli [1]): 0.4
Activity [2]: Dose-dependent effect

O=C(c1ccsc1)c1cnc(N[C@H]2O[C@H](CO)[C@@H](O)[C@H](O)[C@@H]2O)s1
fold change (FC) (Escherichia coli [1]): 0.3
Activity [2]: Dose-dependent effect

O=C(c1cccs1)c1cnc(N[C@H]2O[C@H](CO)[C@@H](O)[C@H](O)[C@@H]2O)s1
fold change (FC) (Escherichia coli [1]): 0.1
Activity [2]: Dose-dependent effect

O=C(c1cnc(N[C@H]2O[C@H](CO)[C@@H](O)[C@H](O)[C@@H]2O)s1)C(F)(F)F
fold change (FC) (Escherichia coli [1]): 1.7
Activity [2]: Dose-dependent effect

CC(C)(C)C(=O)c1cnc(N[C@H]2O[C@H](CO)[C@@H](O)[C@H](O)[C@@H]2O)s1
fold change (FC) (Escherichia coli [1]): 0.9
Activity [2]: Dose-dependent effect

O=C(c1ccc([N+](=O)[O-])cc1)c1cnc(N[C@H]2O[C@H](CO)[C@@H](O)[C@H](O)[C@@H]2O)s1
fold change (FC) (Escherichia coli [1]): 0.7
Activity [2]: Dose-dependent effect

Cc1nc(-c2cnccn2)sc1C(=O)c1cnc(N[C@H]2O[C@H](CO)[C@@H](O)[C@H](O)[C@@H]2O)s1
inhibition (Escherichia coli [3]): Dose-dependent effect
Ratio (Escherichia coli [4]): 10
Activity (Escherichia coli [5]): 65%
fold change (FC) (Escherichia coli [6]): 0.01
Activity (Escherichia coli [7]): 57.6%
inhibition (Escherichia coli [8]): Dose-dependent effect
fold change (FC) (Escherichia coli [1]): 0.2
Activity [2]: Dose-dependent effect
Activity (Escherichia coli [9]): 14%

O=C(c1ccc2ccccc2c1)c1cnc(N[C@H]2O[C@H](CO)[C@@H](O)[C@H](O)[C@@H]2O)s1
fold change (FC) (Escherichia coli [1]): 2.3
Activity [2]: Dose-dependent effect

OC[C@H]1O[C@H](O)[C@@H](O)[C@@H](O)[C@@H]1O
inhibition (Escherichia coli [3]): Dose-dependent effect
Activity (Escherichia coli [10]): 41%
Activity (Escherichia coli [11]): 51.6%
inhibition (Escherichia coli [8]): Dose-dependent effect

Cc1ccc(C(=O)c2cnc(N[C@H]3O[C@H](CO)[C@@H](O)[C@H](O)[C@@H]3O)s2)cc1
fold change (FC) (Escherichia coli [1]): 0.4
Activity [2]: Dose-dependent effect

CC(=O)c1cnc(N[C@H]2O[C@H](CO)[C@@H](O)[C@H](O)[C@@H]2O)s1
inhibition (Escherichia coli [8]): Dose-dependent effect
fold change (FC) (Escherichia coli [1]): 1.4
Activity [2]: Dose-dependent effect

CCCCCCCO[C@H]1O[C@H](CO)[C@@H](O)[C@H](O)[C@@H]1O
Activity (Escherichia coli [12]): 52.4%
inhibition (Escherichia coli [8]): Dose-dependent effect
Kd [13]: 7 nM
Activity (Escherichia coli [9]): inactive
